# Measurements collected from several papers.
# Protocols differ between the studies behind these lines.
# LCK: Tyrosine-protein kinase Lck (LCK, Homo sapiens, UniProt P06239)
Structure (SMILES),target,effect on,mode,method,setting,measurement,result
Cc1cc2nc3c(=O)[nH]c(=O)nc-3n(C[C@H](O)[C@H](O)[C@H](O)COP(=O)(O)OP(=O)(O)OC[C@H]3O[C@@H](n4cnc5c(N)ncnc54)[C@H](O)[C@@H]3O)c2cc1C,"Alpha-crystallin B chain (CRYAB, Homo sapiens, UniProt P02511)",binding,,,lysate,Kd,0.152 µM
Cc1cnc(-c2ccc(-c3ccc(NC(=O)Nc4c(F)cc(F)cc4F)cc3F)c3c2C(=O)NC3)[nH]1,LCK,binding,,competition with immobilised ligand,,Kd,0.011 µM
CN1CC(Oc2cnc(C#N)cc2-c2ccn3nc(NC(=O)C4CC4)cc3c2)C1,LCK,enzyme activity,inhibitor,,,Ki,0.22 µM
CC1(C)[C@@H](O)CC[C@]2(C)[C@H]3C(=O)C=C4[C@@H]5C[C@@](C)(C(=O)O)CC[C@]5(C)CC[C@@]4(C)[C@]3(C)CC[C@@H]12,"Peroxiredoxin-2 (PRDX2, Homo sapiens, UniProt P32119)",binding,,SPR,,Kd,30 µM
ON=Cc1ccc(-c2ccc(O)c(F)c2)c(Cl)c1O,"Estrogen receptor beta (ESR2, Homo sapiens, UniProt Q92731)",reporter gene,agonist,luciferase,,EC50,0.072 µM
C[C@@]12CCC(=O)N1c1cc(Nc3ncc(Cl)c(-c4cccc(-c5ccccc5)c4)n3)cnc1OC2,"Phosphatidylinositol 5-phosphate 4-kinase type-2 gamma (PIP4K2C, Homo sapiens, UniProt Q8TBX8)",binding,,,,Kd,0.00045 µM
Nc1ccn([C@@H]2O[C@H](COP(=O)(O)OP(=O)(O)OP(=O)(O)O)[C@@H](O)[C@H]2O)c(=O)n1,"virB (Shigella flexneri, UniProt P0A247)",binding,,ITC,,Kd,9.3 µM
c1cncc(-c2cccc(Nc3nccc(NC4CCCCC4)n3)c2)c1,"Tyrosine-protein kinase JAK2, JH1 (JAK2, Homo sapiens, UniProt O60674)",binding,,competition with immobilised ligand,,Kd,0.26 µM
CC(=O)CC(c1ccccc1)c1c(O)c2ccccc2oc1=O (stereo not drawn),"Vitamin K epoxide reductase complex subunit 1-like protein 1 (Homo sapiens, UniProt Q8N0U8)",enzyme activity,inhibitor,fluorescence,,Ki,0.095 µM
COc1ccc2c(Oc3ccc4c(C(=O)Nc5ccccc5N)cccc4c3)ccnc2c1,"Tyrosine-protein kinase JAK2 (JAK2, Homo sapiens, UniProt O60674)",enzyme activity,inhibitor,,,IC50,> 0.5 µM
CC(C)C[C@H](NC(=O)[C@H](Cc1ccccc1)NC(=O)[C@H](Cc1ccc(O)cc1)NC(=O)CNC(=O)[C@H](CCCNC(=N)N)NC(=O)[C@H](CO)NC(=O)[C@H](CCC(N)=O)NC(=O)[C@H](CO)NC(=O)[C@H](C)NC(=O)[C@H](Cc1ccccc1)NC(=O)[C@@H]1CCCN1C(=O)[C@H](CO)NC(=O)[C@H](CCC(N)=O)NC(=O)[C@H](Cc1ccccc1)NC(=O)[C@H](CCC(=O)O)NC(=O)[C@H](CCC(=O)O)NC(=O)[C@H](CC(=O)O)NC(=O)[C@@H](NC(=O)[C@H](CCCNC(=N)N)NC(=O)[C@@H](N)Cc1ccccc1)C(C)C)C(=O)N[C@@H](Cc1ccccc1)C(=O)N[C@@H](CCCNC(=N)N)C(=O)N1CCC[C@H]1C(=O)N[C@@H](CCCNC(=N)N)C(=O)N[C@@H](CC(N)=O)C(N)=O,"Neuromedin-U receptor 1 (NMUR1, Homo sapiens, UniProt Q9HB89)",inositol phosphate,agonist,,,EC50,0.000123 µM
COc1ccc(-c2nsc(NC(=O)[C@@H]3C[C@H]3C)c2C)cc1,"Metabotropic glutamate receptor 2 (GRM2, Homo sapiens, UniProt Q14416)",calcium signal,agonist,,,EC50,> 25 µM
